Data set [1] is described as follows: folding enthalpy; higher = less favourable; fluorescence melt of hairpins on a sequencing array, two-state fit. The note with it: sodium 0.088 M. A digest of the protocol:
(§1)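 In 50 mM Na-HEPES pH 8.0 containing 25 mM NaCl, hairpins from the library on a sequenced MiSeq flow cell were imaged for Cy3 fluorescence at 2.5 °C steps up to 60 °C, with Cy3 and quencher oligos annealed. After normalisation to pre-quench Cy3 and to control constructs, two-state fits with bootstrapping gave melting temperature and folding enthalpy. Four replicates were combined by inverse-variance weighting, and fitted temperatures were shifted up by 9.35 °C to match UV melts.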

Data set [2] in a line: melting temperature; fluorescence melt of hairpins on a sequencing array, two-state fit, raised by 9.35 °C to match UV melts. The following applies: sodium 0.088 M. Summed up: as §1

GCAGTACCGAAAGGTTGC (((..(((....)))))): the folding enthalpy in data set [1] is -20.4 kcal/mol. In addition, in data set [2], the Tm was determined as 43.3 °C.

On to GCACTGCGAAAGCTGAGC ((.(.((....)).).)), for which the folding enthalpy in data set [1] was -20.5 kcal/mol. For the same sequence, in data set [2], the Tm stood at 49.2 °C.

For the sequence GCTGTGCGAAAGCGCTGC ((.(.((....)).).)), the folding enthalpy in data set [1] is -25.6 kcal/mol. In data set [2], the Tm was found to be 60.1 °C.

For the sequence GATCAAACCGTTGATC ((((((....)))))), in data set [1], the folding enthalpy is -30.6 kcal/mol. The Tm in data set [2] amounted to 42 °C.

As for GATCAGTGGTCTGATC ((((((....)))))), the folding enthalpy in data set [1] is -35.7 kcal/mol. Besides, in data set [2], the Tm was 51.6 °C.

For the sequence GGATATGGAAACATATCC (((((((....))))))), in data set [1], the folding enthalpy was -47 kcal/mol. In data set [2], the Tm turned out to be 54.7 °C.

As for GATGCAGGAAACTGTATC (((.(((....))).))), the folding enthalpy in data set [1] was -33.5 kcal/mol. Also, the Tm in data set [2] was determined as 44.9 °C.

On to GAGGCGGCGAAAGCCCTC (((..(((....)))))), for which, in data set [1], the folding enthalpy was -11 kcal/mol. In data set [2], the Tm stood at 43.1 °C.

GATACTGGAAACAGTACC (.(((((....))))).): in data set [1], the folding enthalpy was -15.7 kcal/mol. The Tm in data set [2] came out at 33.1 °C.

As to GACGTGGGAAACTGCGTC ((((..(....)..)))), the folding enthalpy in data set [1] was -24.6 kcal/mol. The Tm in data set [2] is 47.6 °C.

With GATCACAATAGTGATC ((((((....)))))), the folding enthalpy in data set [1] was -38.3 kcal/mol. Also, in data set [2], the Tm worked out at 60.8 °C.

On to GGGAACGAAAGTTGACCC ((((((....)))..))), for which, in data set [1], the folding enthalpy was -20.9 kcal/mol. Moreover, in data set [2], the Tm was 37.8 °C.

For GTACCCGAAAGGGCGTAC ((((((....)))..))), in data set [1], the folding enthalpy was -14.3 kcal/mol. The Tm in data set [2] is 34.2 °C.

For CGGCGTCGGAAACGACCG (((..(((....)))))), in data set [1], the folding enthalpy was -13.8 kcal/mol. Further, the Tm in data set [2] came to 47.4 °C.

Take GGGTGCGAAAGCAGACCC ((((((....)))..))): the folding enthalpy in data set [1] is -20.4 kcal/mol. For the same sequence, the Tm in data set [2] turned out to be 54.7 °C.

In the case of GATCAGGTAGCTGATC ((((((....)))))), in data set [1], the folding enthalpy is -39.7 kcal/mol. Further, the Tm in data set [2] came out at 53.4 °C.

As to GATCAAACTATTGATC ((((((....)))))), the folding enthalpy in data set [1] was -30.1 kcal/mol. Also, the Tm in data set [2] amounted to 40.3 °C.

Take GCTACTGGAAACAGCAGC (((.(((....))).))): the folding enthalpy in data set [1] was -28.7 kcal/mol. Besides, the Tm in data set [2] stood at 44.7 °C.

With CTATCGAAAGATAG (((((....))))), the folding enthalpy in data set [1] is -21.7 kcal/mol. For the same sequence, the Tm in data set [2] is 47.1 °C.

On to GCATAGCGAAAGCTGCGC ((..(((....)))..)), for which the folding enthalpy in data set [1] is -21 kcal/mol. Besides, the Tm in data set [2] is 61.3 °C.

Consider GAGCCCGAAAGGGGGCTC ((((((....)))..))), for which the folding enthalpy in data set [1] was -22.8 kcal/mol. For the same sequence, the Tm in data set [2] stood at 68.6 °C.

Consider GGTATTCCGAAAGGAACC (((..(((....)))))), for which the folding enthalpy in data set [1] was -12.8 kcal/mol. Also, the Tm in data set [2] turned out to be 29.4 °C.

For the sequence GCGGTTGCCCGC ((((....)))), the folding enthalpy in data set [1] is -14.9 kcal/mol. Further, in data set [2], the Tm came to 62 °C.

As to GAGAGAGCGAAAGCTCTC (((..(((....)))))), the folding enthalpy in data set [1] was -9.57 kcal/mol. For the same sequence, the Tm in data set [2] was 56.7 °C.

For the sequence GCGTGGCGAAAGCCTGGC ((..(((....)))..)), the folding enthalpy in data set [1] is -17.4 kcal/mol. Also, the Tm in data set [2] was 52.4 °C.

Turning to GCTGACGAAAGTCCAGC ((((((....))).))), in data set [1], the folding enthalpy is -24.7 kcal/mol. Also, the Tm in data set [2] is 54.5 °C.

For the sequence GATCCGTACTCGGATC ((((((....)))))), in data set [1], the folding enthalpy was -37.9 kcal/mol. For the same sequence, the Tm in data set [2] worked out at 58.7 °C.

Regarding GATCAGCAAGCTGATC ((((((....)))))), in data set [1], the folding enthalpy was -33 kcal/mol. In data set [2], the Tm was found to be 58.7 °C.

On to GATCCCTGCCGGGATC ((((((....)))))), for which the folding enthalpy in data set [1] was -42.8 kcal/mol. Further, the Tm in data set [2] came out at 60 °C.

GGAGCCGAAAGGCCATCC ((((((....)))..))): the folding enthalpy in data set [1] was -8.68 kcal/mol. The Tm in data set [2] came to 31.6 °C.

On to GGCTGCGGAAACGTAGCC ((((.((....)).)))), for which, in data set [1], the folding enthalpy is -50.1 kcal/mol. In addition, the Tm in data set [2] came to 61 °C.

On to GATCGTGGGTACGATC ((((((....)))))), for which, in data set [1], the folding enthalpy was -37.6 kcal/mol. For the same sequence, the Tm in data set [2] turned out to be 55.3 °C.

Take GCAATGCGAAAGCACCGC ((..(((....)))..)): the folding enthalpy in data set [1] was -9.88 kcal/mol. Besides, in data set [2], the Tm was 33 °C.

In the case of GTAACTGGAAACAGTTGC (.(((((....))))).), the folding enthalpy in data set [1] was -26.6 kcal/mol. Also, in data set [2], the Tm turned out to be 47.4 °C.

Consider GGGGAAGGAAACCTCCCC (((((.(....).))))), for which, in data set [1], the folding enthalpy is -43.9 kcal/mol. In addition, the Tm in data set [2] turned out to be 47.8 °C.

Consider GCGCTTGGAAACGAGCGC (((((.(....).))))), for which the folding enthalpy in data set [1] was -52.1 kcal/mol. Besides, the Tm in data set [2] amounted to 63.8 °C.

On to GCGAAGCGAAAGCGTCGC ((((.((....)).)))), for which, in data set [1], the folding enthalpy is -21.3 kcal/mol. In addition, the Tm in data set [2] stood at 68.7 °C.

Values taken from the array DNA melting data of Ke et al. (doi:10.1101/2024.01.08.574731).
